The target of assay [1] is Lysine-specific demethylase 5A (Homo sapiens, UniProt P29375). Briefly: Potency index, ratio of CPI-455 IC50 to test compound IC50 for human C-terminal FLAG-tagged KDM5A (1 to 1090 residues) expressed in baculovirus infected Sf9 insect cells.
Assay [2] addresses T1, Lysine-specific demethylase 2A (Homo sapiens, UniProt Q9Y2K7).
T1 sequence (Q9Y2K7 whole entry): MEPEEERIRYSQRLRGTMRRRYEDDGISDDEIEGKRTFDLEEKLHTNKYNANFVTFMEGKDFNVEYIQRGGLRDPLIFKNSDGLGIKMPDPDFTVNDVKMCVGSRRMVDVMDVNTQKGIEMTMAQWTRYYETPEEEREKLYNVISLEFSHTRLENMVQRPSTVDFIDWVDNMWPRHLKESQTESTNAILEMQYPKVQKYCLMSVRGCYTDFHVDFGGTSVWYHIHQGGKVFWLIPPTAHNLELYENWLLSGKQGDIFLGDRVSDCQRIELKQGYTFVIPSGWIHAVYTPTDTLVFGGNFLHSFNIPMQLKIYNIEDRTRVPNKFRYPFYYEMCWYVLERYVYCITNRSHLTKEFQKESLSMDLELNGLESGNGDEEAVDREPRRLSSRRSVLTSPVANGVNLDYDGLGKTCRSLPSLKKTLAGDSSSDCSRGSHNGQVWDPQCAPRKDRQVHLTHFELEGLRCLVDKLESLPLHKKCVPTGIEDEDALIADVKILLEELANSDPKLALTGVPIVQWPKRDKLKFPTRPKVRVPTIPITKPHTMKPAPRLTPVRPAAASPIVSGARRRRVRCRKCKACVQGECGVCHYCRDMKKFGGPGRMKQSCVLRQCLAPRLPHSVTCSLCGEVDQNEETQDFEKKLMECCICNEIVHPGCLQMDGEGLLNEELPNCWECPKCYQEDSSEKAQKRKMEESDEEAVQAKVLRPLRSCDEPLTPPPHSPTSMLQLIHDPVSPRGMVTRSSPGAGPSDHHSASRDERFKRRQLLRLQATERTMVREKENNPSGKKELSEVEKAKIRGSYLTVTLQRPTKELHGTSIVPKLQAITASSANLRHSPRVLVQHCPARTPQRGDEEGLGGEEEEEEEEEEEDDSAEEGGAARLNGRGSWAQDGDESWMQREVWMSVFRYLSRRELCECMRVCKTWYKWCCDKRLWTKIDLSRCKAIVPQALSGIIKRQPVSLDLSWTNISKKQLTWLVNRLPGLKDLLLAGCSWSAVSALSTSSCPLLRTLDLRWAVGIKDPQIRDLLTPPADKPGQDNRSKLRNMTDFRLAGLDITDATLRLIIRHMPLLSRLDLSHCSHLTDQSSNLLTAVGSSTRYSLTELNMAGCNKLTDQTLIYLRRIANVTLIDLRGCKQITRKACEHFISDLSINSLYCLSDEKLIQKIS
Briefly: Inhibition of human N-terminal FLAG/Avi-tagged KDM2A (2 to 700 residues) expressed in baculovirus infected Sf9 insect cells using H3(21-44)-K36(Me2)-GK(Biotin)/2-OG as substrate measured after 1 hr by Alphalisa assay. The procedure, abridged:
(§1)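 AlphaLISA demethylase assay in 50 mM HEPES pH 7.5, 0.1% BSA, 0.01% Tween 20 with DMSO. Enzyme and inhibitor combined, then peptide plus 2-OG (50 µM), Fe(II) (5 µM) and ascorbate (100 µM) in the added mix; 1 h at room temperature with shaking.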

The target of assay [3] is T2, Lysine-specific demethylase 4A (Homo sapiens, UniProt O75164).
T2 sequence (O75164 whole entry): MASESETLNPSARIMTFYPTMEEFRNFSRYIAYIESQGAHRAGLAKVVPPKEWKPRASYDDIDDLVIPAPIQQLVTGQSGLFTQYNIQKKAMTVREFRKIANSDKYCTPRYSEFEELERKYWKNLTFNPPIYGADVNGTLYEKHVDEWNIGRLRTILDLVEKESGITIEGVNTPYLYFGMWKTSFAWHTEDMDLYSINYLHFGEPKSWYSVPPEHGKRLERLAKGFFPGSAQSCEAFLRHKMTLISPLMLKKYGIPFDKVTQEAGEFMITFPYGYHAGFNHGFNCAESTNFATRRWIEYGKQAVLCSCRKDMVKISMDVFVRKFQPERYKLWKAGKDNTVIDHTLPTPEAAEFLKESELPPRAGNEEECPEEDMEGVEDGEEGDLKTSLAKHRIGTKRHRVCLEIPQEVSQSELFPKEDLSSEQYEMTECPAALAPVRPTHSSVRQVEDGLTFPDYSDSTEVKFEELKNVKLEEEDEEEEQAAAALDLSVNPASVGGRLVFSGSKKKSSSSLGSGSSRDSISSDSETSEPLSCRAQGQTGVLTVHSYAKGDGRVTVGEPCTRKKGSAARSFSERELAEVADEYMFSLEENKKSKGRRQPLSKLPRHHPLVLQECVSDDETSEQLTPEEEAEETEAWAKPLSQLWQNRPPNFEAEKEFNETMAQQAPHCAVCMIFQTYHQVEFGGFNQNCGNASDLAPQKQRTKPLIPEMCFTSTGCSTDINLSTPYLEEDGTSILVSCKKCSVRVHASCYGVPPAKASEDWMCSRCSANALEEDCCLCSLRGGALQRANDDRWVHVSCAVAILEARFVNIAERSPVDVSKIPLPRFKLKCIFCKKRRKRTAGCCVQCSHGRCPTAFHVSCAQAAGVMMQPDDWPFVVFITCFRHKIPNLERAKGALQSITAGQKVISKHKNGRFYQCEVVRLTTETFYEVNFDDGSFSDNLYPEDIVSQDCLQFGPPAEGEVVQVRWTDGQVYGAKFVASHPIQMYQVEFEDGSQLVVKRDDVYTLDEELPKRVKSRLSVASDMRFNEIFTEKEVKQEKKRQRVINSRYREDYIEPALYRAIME
Put plainly: Inhibition of human N-terminal His-tagged KDM4A (1 to 350 residues) expressed in Escherichia coli using H3(21-44)-K36(Me3)-GK(Biotin)/2-OG as substrate measured after 1 hr by Alphalisa assay. The procedure, abridged: as §1
For orientation: Alpha assays give light when donor and acceptor beads are brought close together.

Assay [4] deals with Histone lysine demethylase PHF8 (Homo sapiens, UniProt Q9UPP1). Briefly: Inhibition of human N-terminal FLAG-tagged KDM7B (2 to 525 residues) expressed in baculovirus infected Sf9 insect cells using H3(1-21)K9(Me2)-GGK(Biotin)/2-OG as substrate measured after 1 hr by Alphalisa assay. The procedure, abridged:
as §1

The target of assay [5] is Lysine-specific demethylase 6B (Homo sapiens, UniProt O15054). Briefly: Inhibition of human C-terminal FLAG-tagged KDM6B (1043 to end residues) expressed in baculovirus infected Sf9 insect cells at 25 uM using H3(21-44)-K27(Me3)-GK(Biotin)/2-OG as substrate measured after 1 hr by Alphalisa assay relative to control. The procedure, abridged:
as §1

A word on the IC50: it is the midpoint of a concentration-inhibition curve. A word on the inhibition: it is the relative decrease from the control value, in per cent. Low readings indicate a response near the control, high ones a response far below the control.

Chain of Histone lysine demethylase PHF8 (Q9UPP1 whole entry, the tested form may be a part): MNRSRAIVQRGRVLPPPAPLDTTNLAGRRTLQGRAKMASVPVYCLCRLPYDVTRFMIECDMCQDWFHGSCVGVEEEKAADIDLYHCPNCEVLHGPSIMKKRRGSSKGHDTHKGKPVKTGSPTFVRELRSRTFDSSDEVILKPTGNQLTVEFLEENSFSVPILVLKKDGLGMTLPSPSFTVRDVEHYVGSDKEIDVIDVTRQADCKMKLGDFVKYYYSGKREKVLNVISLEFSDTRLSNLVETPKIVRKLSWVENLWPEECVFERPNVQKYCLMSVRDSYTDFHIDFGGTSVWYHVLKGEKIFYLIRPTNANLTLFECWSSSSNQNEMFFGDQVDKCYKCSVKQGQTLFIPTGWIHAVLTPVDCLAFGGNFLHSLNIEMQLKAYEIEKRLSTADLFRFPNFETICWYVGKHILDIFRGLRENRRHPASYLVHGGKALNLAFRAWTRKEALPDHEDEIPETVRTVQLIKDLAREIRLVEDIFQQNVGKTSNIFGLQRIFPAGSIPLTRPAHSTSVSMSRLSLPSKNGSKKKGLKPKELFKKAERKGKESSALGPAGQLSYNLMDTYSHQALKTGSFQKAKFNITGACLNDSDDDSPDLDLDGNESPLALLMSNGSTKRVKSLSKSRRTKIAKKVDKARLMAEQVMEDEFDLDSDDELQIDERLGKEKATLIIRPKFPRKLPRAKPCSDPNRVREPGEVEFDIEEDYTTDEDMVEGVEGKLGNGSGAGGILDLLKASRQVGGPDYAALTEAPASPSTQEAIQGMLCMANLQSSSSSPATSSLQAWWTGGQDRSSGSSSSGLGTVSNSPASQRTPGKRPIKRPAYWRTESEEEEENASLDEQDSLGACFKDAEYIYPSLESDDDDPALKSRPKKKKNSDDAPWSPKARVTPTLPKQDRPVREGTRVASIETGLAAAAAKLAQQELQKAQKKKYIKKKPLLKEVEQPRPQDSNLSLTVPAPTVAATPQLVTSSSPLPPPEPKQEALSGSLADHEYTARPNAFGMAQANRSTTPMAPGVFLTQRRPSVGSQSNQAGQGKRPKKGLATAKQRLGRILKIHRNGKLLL
Chain of Lysine-specific demethylase 5A (P29375 whole entry, the tested form may be a part): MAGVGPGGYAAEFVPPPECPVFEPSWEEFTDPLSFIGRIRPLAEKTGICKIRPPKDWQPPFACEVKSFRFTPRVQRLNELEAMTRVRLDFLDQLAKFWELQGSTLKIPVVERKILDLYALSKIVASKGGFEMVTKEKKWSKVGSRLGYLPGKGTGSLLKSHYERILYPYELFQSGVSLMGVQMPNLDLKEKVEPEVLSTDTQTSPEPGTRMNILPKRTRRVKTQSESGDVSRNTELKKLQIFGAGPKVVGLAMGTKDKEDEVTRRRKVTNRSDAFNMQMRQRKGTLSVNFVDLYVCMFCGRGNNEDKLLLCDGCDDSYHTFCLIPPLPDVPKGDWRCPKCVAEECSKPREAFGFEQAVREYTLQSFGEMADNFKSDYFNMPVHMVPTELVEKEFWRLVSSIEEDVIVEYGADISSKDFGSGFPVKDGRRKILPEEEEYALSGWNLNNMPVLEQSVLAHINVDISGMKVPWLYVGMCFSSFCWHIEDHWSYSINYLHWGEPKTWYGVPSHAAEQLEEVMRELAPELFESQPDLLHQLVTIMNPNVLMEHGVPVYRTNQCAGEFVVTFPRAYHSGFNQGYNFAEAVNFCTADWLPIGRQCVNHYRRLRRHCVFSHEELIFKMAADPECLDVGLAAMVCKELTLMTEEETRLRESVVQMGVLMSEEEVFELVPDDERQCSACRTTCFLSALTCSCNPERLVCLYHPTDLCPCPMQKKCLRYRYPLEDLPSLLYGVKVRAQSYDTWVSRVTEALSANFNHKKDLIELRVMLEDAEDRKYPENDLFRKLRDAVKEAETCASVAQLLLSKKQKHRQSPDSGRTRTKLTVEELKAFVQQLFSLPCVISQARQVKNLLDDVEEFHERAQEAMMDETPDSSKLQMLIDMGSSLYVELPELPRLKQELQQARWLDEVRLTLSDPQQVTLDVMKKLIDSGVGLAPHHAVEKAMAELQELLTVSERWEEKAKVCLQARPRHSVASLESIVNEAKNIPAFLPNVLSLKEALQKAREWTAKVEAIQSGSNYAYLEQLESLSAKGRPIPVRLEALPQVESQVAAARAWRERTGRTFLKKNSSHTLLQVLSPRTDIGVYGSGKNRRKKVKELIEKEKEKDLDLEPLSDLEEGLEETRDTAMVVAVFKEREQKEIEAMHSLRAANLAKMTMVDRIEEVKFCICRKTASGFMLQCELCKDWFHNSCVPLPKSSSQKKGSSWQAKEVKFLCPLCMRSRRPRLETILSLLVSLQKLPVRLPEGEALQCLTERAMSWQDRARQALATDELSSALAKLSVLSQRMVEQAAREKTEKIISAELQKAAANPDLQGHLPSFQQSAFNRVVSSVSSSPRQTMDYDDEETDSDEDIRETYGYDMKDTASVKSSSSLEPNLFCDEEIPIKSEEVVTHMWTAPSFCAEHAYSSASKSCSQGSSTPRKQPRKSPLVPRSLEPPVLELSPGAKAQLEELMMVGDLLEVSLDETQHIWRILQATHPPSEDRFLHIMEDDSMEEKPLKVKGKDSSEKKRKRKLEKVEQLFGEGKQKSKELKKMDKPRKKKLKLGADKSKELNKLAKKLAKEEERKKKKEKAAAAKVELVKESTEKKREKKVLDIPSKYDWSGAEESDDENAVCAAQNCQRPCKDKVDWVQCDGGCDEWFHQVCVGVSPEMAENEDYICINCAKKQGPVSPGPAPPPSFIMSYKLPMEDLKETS
Chain of Lysine-specific demethylase 6B (O15054 whole entry): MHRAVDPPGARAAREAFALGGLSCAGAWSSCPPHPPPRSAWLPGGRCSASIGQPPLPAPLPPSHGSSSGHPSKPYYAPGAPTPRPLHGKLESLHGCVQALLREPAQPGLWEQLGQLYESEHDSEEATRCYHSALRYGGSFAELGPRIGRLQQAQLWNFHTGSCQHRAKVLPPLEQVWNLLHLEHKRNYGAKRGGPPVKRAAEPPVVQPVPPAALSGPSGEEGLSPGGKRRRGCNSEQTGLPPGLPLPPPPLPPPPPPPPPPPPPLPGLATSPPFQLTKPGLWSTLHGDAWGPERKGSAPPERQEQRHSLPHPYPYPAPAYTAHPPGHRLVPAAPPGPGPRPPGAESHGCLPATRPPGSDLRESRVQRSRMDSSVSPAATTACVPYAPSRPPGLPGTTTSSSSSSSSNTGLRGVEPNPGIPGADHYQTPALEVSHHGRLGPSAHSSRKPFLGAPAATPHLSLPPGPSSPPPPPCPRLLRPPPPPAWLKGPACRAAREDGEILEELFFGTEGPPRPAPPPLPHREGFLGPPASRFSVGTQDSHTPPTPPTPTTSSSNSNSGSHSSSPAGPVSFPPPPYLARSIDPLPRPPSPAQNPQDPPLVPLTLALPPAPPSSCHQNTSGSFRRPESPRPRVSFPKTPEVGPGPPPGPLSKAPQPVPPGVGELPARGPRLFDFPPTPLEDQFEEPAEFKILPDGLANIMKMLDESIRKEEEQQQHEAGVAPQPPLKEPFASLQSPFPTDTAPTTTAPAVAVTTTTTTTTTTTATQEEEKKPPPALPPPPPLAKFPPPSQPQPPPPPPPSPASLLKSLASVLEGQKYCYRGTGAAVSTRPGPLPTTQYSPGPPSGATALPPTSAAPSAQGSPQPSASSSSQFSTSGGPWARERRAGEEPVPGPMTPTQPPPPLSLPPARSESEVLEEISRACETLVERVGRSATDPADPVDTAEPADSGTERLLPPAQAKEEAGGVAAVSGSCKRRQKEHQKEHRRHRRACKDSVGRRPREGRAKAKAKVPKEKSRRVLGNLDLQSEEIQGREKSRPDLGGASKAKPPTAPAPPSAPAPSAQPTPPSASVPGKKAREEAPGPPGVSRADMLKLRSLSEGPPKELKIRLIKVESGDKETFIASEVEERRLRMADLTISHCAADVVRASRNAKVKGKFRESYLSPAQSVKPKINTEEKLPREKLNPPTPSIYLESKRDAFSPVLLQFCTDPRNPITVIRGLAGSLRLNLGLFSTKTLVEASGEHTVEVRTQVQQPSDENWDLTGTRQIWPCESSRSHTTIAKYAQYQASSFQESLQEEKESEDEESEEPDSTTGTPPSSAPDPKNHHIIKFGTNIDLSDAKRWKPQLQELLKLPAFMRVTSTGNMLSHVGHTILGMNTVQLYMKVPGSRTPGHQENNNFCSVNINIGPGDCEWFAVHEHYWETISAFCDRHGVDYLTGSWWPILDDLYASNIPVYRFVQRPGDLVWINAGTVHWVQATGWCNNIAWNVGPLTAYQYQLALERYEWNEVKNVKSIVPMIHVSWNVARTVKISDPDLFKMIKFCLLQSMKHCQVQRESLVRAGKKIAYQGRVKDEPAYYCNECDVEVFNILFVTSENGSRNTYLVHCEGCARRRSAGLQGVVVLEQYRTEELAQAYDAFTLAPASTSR

On to `CCCCCCN(C)Cc1ccc(-c2[nH]c3c(C#N)cnn3c(=O)c2C(C)C)cc1`, for which the Ratio IC50 in assay [1] amounted to 22. In addition, the IC50 in assay [2] is over 50 µM; in assay [3], 25 µM; in assay [4], over 50 µM.

Compound `CC(C)c1c(-c2ccccc2)[nH]c2c(C#N)cnn2c1=O` had an inhibition in assay [5] of 69.1%.

The record behind these values is ChEMBL document CHEMBL4422684, “Identification of novel lysine demethylase 5-selective inhibitors by inhibitor-based fragment merging strategy” (Bioorg Med Chem, 2019).
